# According to ChEMBL document CHEMBL1122273, “5-sulfamoylorthanilic acids, a sulfonamide series with salidiuretic activity” (J Med Chem, 1983):
# Activity calls are given as the source filed them. No cut-off for these calls is given here.
# Experiments:
# [1] = It is the ratio, measured as saluretic activity in the dog as concentration of Cl- in urinary excretion (dose 1.56 mg/Kg, po) to that of (Na+)+(K+); assay type: functional, Urine
# How it was run: (§1)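 Trained male beagles, fasted 24 h with tap water ad libitum. Bladder emptied by catheter, then 20 mL/kg tap water by stomach tube, with 4 mL/kg water at each hourly catheterization up to 8 h. The first 2 h of urine served as control. Oral dosing came after the second catheterization, and 1–6 h urine was pooled. Na⁺ and K⁺ were measured by flame photometry, Cl⁻ argentometrically, in mequiv/kg.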
# Canis familiaris [2] = assay: Diuretic activity in the dog (2 animals/dose) at (dose 1.56 mg/Kg), when administered perorally; assay type: functional, Canis lupus familiaris, Urine; how it was run: as §1
# Canis familiaris [3] = assay: Saluretic activity in the dog measured as concentration of Na+ in urinary excretion (2 animals/dose) at (dose 1.56 mg/Kg, po); assay type: functional, Canis lupus familiaris, Urine
# How it was run: (§2)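 Male beagles trained to rest on a table and to accept stomach tube and catheter. Food withdrawn 24 h before, tap water ad libitum. Bladder emptied by catheter, then 20 mL/kg tap water by stomach tube. Catheterized hourly up to 8 h with 4 mL/kg water orally each time; first 2 h urine served as control. Oral dosing after second catheterization. Pooled 1–6 h urine; Na⁺/K⁺ by flame photometry, Cl⁻ argentometrically.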
# Rattus norvegicus [4] = organism: Rattus norvegicus; assay: Saluretic activity in the rat measured as concentration of Na+ in urine; assay type: functional
# How it was run: (§3)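 Rats deprived of food 24 h, water ad libitum, dosed 50 mg/kg by stomach tube as suspension in 2% starch, no extra water load. Groups of three in diuresis funnels; urine over first 5 h collected. Na⁺ and K⁺ by flame photometry, Cl⁻ argentometrically; expressed as mequiv/kg.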
# [5] = (§4) It is the ratio, measured as saluretic activity in the dog as concentration of Na+ in urinary excretion (dose 1.56 mg/Kg, po) to that of K; assay type: functional, Urine; how it was run: as §1
# Canis familiaris [6] = assay: Saluretic activity in the dog measured as concentration of K+ in urinary excretion (2 animals/dose) at (dose 1.56 mg/Kg, po); assay type: functional, Canis lupus familiaris, Urine; how it was run: as §2
# Rattus norvegicus [7] = organism: Rattus norvegicus; assay: Saluretic activity in the rat measured as concentration of K+ in urine; assay type: functional; how it was run: as §3
# Rattus norvegicus [8] = organism: Rattus norvegicus; assay: Diuretic activity in the rats, determined by a modified Lipschitz test; assay type: functional, Urine
# How it was run: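 Modified Lipschitz test: rats deprived of water 24 h, grouped in threes of similar weight in diuresis funnels. Oral dose of 50 mg/kg, suspended in 2% starch solution, by stomach tube.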
# Rattus norvegicus [9] = organism: Rattus norvegicus; assay: Saluretic activity in the rat measured as concentration of chloride in urine; assay type: functional; how it was run: as §3
# Canis familiaris [10] = assay: Saluretic activity in the dog measured as concentration of Cl - in urinary excretion (2 animals/dose) at (dose mg/Kg, po); assay type: functional, Canis lupus familiaris, Urine
# How it was run: (§5)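 Male beagles trained to the procedures, food withdrawn 24 h before, tap water ad libitum. Bladder emptied by catheter, then 20 mL/kg tap water by stomach tube, plus 4 mL/kg orally at each hourly catheterization up to 8 h. The first 2 h of urine served as control. Compound given orally after the second catheterization. Urine from 1–6 h post-dose pooled; Na⁺ and K⁺ by flame photometry, Cl⁻ argentometrically, in mequiv/kg.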
# [11] = It is the ratio, measured as saluretic activity in the dog as concentration of Na+ in urinary excretion (dose 0.4 mg/Kg, po) to that of K; assay type: functional, Urine; how it was run: as §1
# Canis familiaris [12] = assay: Saluretic activity in the dog measured as concentration of Cl - in urinary excretion (2 animals/dose) at (dose 0.4 mg/Kg, po); assay type: functional, Canis lupus familiaris, Urine; how it was run: as §5
# Canis familiaris [13] = assay: as §4; assay type: functional, Canis lupus familiaris, Urine; how it was run: as §1
# Canis familiaris [14] = assay: Saluretic activity in the dog measured as concentration of K+ in urinary excretion (2 animals/dose) at (dose 6.25 mg/Kg, po); assay type: functional, Canis lupus familiaris, Urine; how it was run: as §2
# Canis familiaris [15] = assay: Saluretic activity in the dog measured as concentration of Na+ in urinary excretion (2 animals/dose) at (dose 0.4 mg/Kg, po); assay type: functional, Canis lupus familiaris, Urine; how it was run: as §2
# Canis familiaris [16] = assay: Saluretic activity in the dog measured as concentration of K+ in urinary excretion (2 animals/dose) at (dose 0.4 mg/Kg, po); assay type: functional, Canis lupus familiaris, Urine; how it was run: as §5
# Canis familiaris [17] = assay: Saluretic activity in the dog measured as concentration of K+ in urinary excretion (2 animals/dose) at (dose 0.1 mg/Kg, po); assay type: functional, Canis lupus familiaris, Urine; how it was run: as §5
# Canis familiaris [18] = assay: Saluretic activity in the dog measured as concentration of Na+ in urinary excretion (2 animals/dose) at (dose 0.1 mg/Kg, po); assay type: functional, Canis lupus familiaris, Urine; how it was run: as §2
# Canis familiaris [19] = assay: Diuretic activity in the dog (2 animals/dose) at (dose 6.25 mg/Kg), when administered perorally; assay type: functional, Canis lupus familiaris, Urine; how it was run: as §1
# [20] = It is the ratio, measured as saluretic activity in the dog as concentration of Na+ in urinary excretion (dose 6.25 mg/Kg, po) to that of K; assay type: functional, Urine; how it was run: as §1
# Rattus norvegicus [21] = assay: Salidiuretic activity on the basis of the 50 mg/kg po rat assay; compound was highly active; assay type: functional, organism-based; design: dose 50 mg/kg; details: Urine
# Canis familiaris [22] = assay: Saluretic activity in the dog measured as concentration of Na+ in urinary excretion (2 animals/dose) at (dose 6.25 mg/Kg, po); assay type: functional, Canis lupus familiaris, Urine; how it was run: as §2
# Canis familiaris [23] = assay: Saluretic activity in the dog measured as concentration of Cl - in urinary excretion (2 animals/dose) at (dose 6.25 mg/Kg, po); assay type: functional, Canis lupus familiaris, Urine; how it was run: as §5
# [24] = It is the ratio, measured as saluretic activity in the dog as concentration of Cl- in urinary excretion (dose 6.25 mg/Kg, po) to that of (Na++K+); assay type: functional, Urine; how it was run: as §1
# [25] = It is the ratio, measured as saluretic activity in the dog as concentration of Cl- in urinary excretion (dose 0.1 mg/Kg, po) to that of (Na++K+); assay type: functional, Urine; how it was run: as §1
# Canis familiaris [26] = assay: Salidiuretic activity on the basis of the 1.56 mg/Kg po dog assay; compound was highly active; assay type: functional, organism-based; details: Canis lupus familiaris; Urine
# Canis familiaris [27] = assay: Saluretic activity in the dog measured as concentration of Cl - in urinary excretion (2 animals/dose) at (dose 0.1 mg/Kg, po); assay type: functional, Canis lupus familiaris, Urine; how it was run: as §5
# [28] = It is the ratio, measured as saluretic activity in the dog as concentration of Na+ in urinary excretion (dose 0.1 mg/Kg, po) to that of K; assay type: functional, Urine; how it was run: as §1
# Canis familiaris [29] = assay: Saluretic activity in the dog measured as concentration of Cl - in urinary excretion (2 animals/dose) at (dose 1.56 mg/Kg, po); assay type: functional, Canis lupus familiaris, Urine; how it was run: as §5
# [30] = It is the ratio, measured as saluretic activity in the dog as concentration of Cl- in urinary excretion (dose 0.4 mg/Kg, po) to that of (Na++K+); assay type: functional, Urine; how it was run: as §1
# [31] = It is the ratio, measured as saluretic activity in the dog as concentration of Cl- in urinary excretion (dose 1.56 mg/Kg, po) to that of (Na++K+); assay type: functional, Urine; how it was run: as §1
# Canis familiaris [32] = assay: Diuretic activity in the dog (2 animals/dose) at (dose 0.1 mg/Kg), when administered perorally; assay type: functional, Canis lupus familiaris, Urine; how it was run: as §1
# Canis familiaris [33] = assay: Diuretic activity in the dog (2 animals/dose) at (dose 0.4 mg/Kg), when administered perorally; assay type: functional, Canis lupus familiaris, Urine; how it was run: as §1
# Canis familiaris [34] = assay: Salidiuretic activity in the dog measured as concentration of Cl - in urinary excretion (2 animals/dose) at (dose 1.56 mg/Kg, perorally); assay type: functional, Canis lupus familiaris, Urine; how it was run: as §5
# Canis familiaris [35] = assay: Salidiuretic activity in the dog measured as concentration of K+ in urinary excretion (2 animals/dose) at (dose 1.56 mg/Kg, perorally); assay type: functional, Canis lupus familiaris, Urine; how it was run: as §5
# Canis familiaris [36] = assay: Saluretic activity in the dog measured as concentration of Na+ in urinary excretion (2 animals/dose) at (dose 1.56 mg/Kg, perorally); assay type: functional, Canis lupus familiaris, Urine; how it was run: as §2
structure (smiles),measurement,setting,value
NS(=O)(=O)c1cc(S(=O)(=O)[O-])c(NCc2ccco2)cc1[S+]([O-])c1ccccc1.[K+] (stereo not drawn),Ratio,[1],1.3
same,Diuretic activity,Canis familiaris [2],48.4 ml kg-1 6hr-1
same,Saluretic activity,Canis familiaris [3],0.59 m equiv 6hr-1 kg-1
same,Saluretic activity,Rattus norvegicus [4],0.8 m equiv 5hr-1 kg-1
same,Ratio,[5],1.8
same,Saldiuretic activity,Canis familiaris [6],0.33 m equiv 6hr-1 kg-1
same,Saluretic activity,Rattus norvegicus [7],1.5 m equiv 5hr-1 kg-1
same,Diuretic activity,Rattus norvegicus [8],0.8 mL/kg
same,Saluretic activity,Rattus norvegicus [9],1.7 m equiv 5hr-1 kg-1
same,Saldiuretic activity,Canis familiaris [10],1.27 m equiv 6hr-1 kg-1
NS(=O)(=O)c1cc(S(=O)(=O)[O-])c(NCc2ccco2)cc1S(=O)(=O)C1CCCCC1.[Na+],Ratio,[11],4.5
same,Saldiuretic activity,Canis familiaris [12],4.43 m equiv 6hr-1 kg-1
same,Ratio,Canis familiaris [13],4.7
same,Saldiuretic activity,Canis familiaris [14],1.16 m equiv 6hr-1 kg-1
same,Saluretic activity,Canis familiaris [15],3.71 m equiv 6hr-1 kg-1
same,Saluretic activity,Canis familiaris [16],0.82 m equiv 6hr-1 kg-1
same,Saldiuretic activity,Canis familiaris [17],0.53 m equiv 6hr-1 kg-1
same,Diuretic activity,Canis familiaris [2],66.7 ml kg-1 6hr-1
same,Saluretic activity,Canis familiaris [18],1.95 m equiv 6hr-1 kg-1
same,Saluretic activity,Canis familiaris [3],5.38 m equiv 6hr-1 kg-1
same,Diuretic activity,Canis familiaris [19],73.5 ml kg-1 6hr-1
same,Ratio,[20],4.7
same,Saluretic activity,Rattus norvegicus [4],8.2 m equiv 5hr-1 kg-1
same,Saldiuretic activity,Rattus norvegicus [21],Active
same,Saluretic activity,Canis familiaris [22],5.5 m equiv 6hr-1 kg-1
same,Saldiuretic activity,Canis familiaris [6],1.14 m equiv 6hr-1 kg-1
same,Saldiuretic activity,Canis familiaris [23],6.83 m equiv 6hr-1 kg-1
same,Saluretic activity,Rattus norvegicus [7],2.3 m equiv 5hr-1 kg-1
same,Ratio,[24],1
same,Ratio,[25],1
same,Saldiuretic activity,Canis familiaris [26],Active
same,Diuretic activity,Rattus norvegicus [8],2.8 mL/kg
same,Saldiuretic activity,Canis familiaris [27],2.49 m equiv 6hr-1 kg-1
same,Ratio,[28],3.7
same,Saldiuretic activity,Canis familiaris [29],6.15 m equiv 6hr-1 kg-1
same,Ratio,[30],1
same,Saluretic activity,Rattus norvegicus [9],9.1 m equiv 5hr-1 kg-1
same,Ratio,[31],0.95
same,Diuretic activity,Canis familiaris [32],44.7 ml kg-1 6hr-1
same,Diuretic activity,Canis familiaris [33],59 ml kg-1 6hr-1
NS(=O)(=O)c1cc(S(=O)(=O)[O-])c(NCCc2ccco2)cc1Cl.[Na+],Saldiuretic activity,Canis familiaris [34],0.76 m equiv 6hr-1 kg-1
same,Saldiuretic activity,Canis familiaris [35],0.15 m equiv 6hr-1 kg-1
same,Diuretic activity,Canis familiaris [2],29.3 ml kg-1 6hr-1
same,Saluretic activity,Rattus norvegicus [4],4.6 m equiv 5hr-1 kg-1
same,Saluretic activity,Rattus norvegicus [7],1.8 m equiv 5hr-1 kg-1
same,Diuretic activity,Rattus norvegicus [8],1.9 mL/kg
same,Saluretic activity,Canis familiaris [36],0.56 m equiv 6hr-1 kg-1
same,Saluretic activity,Rattus norvegicus [9],6.1 m equiv 5hr-1 kg-1
